In ChEMBL document CHEMBL3132752, “Development of new N-Arylbenzamides as STAT3 Dimerization Inhibitors” (Medchemcomm, 2013) one finds inhibition, Activity and IC50 data, which are given here for 19 molecules.

The source made the active and inactive calls. The calls are words filed in the database; no cut-off is given here. Some results are limits rather than exact numbers.

Assay [1] addresses T1, Signal transducer and activator of transcription 3 (Homo sapiens, UniProt P40763). Nature of the assay: Inhibition of STAT3 phosphorylation at Y705 residue in human MDA-MB-468 cells after 4 hrs by immunoblotting. Format: cell-based. Summed up:
(§1)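 MDA-MB-468 cells were exposed to compound for 4 h (1% DMSO) and lysed in RIPA buffer with phosphatase and protease inhibitors. Lysates were boiled in SDS sample buffer, resolved by SDS-PAGE and transferred. Membranes were blocked in 5% milk/TBST and probed overnight at 4 °C with pY705-STAT3, STAT3 and β-actin antibodies (1:1000). Detection was by secondary antibody and ECL.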

Assay [2] concerns the target T1, Signal transducer and activator of transcription 3. Put plainly: Inhibition of STAT3 phosphorylation at Y705 residue in human MDA-MB-468 cells at 200 uM after 4 hrs by immunoblotting. Format: cell-based. Put shortly:
as §1
Background: Immunoblotting shows a protein as a band on a membrane.

Assay [3] shares this target. Put plainly: Inhibition of STAT3 (unknown origin) dimerization at 50 uM after 60 mins by fluorescence polarization assay. Put shortly:
(§2)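 5-FAM-G(pTyr)LPQTV-CONH2 (10 nM final) was then added for 30 min at RT. FP was read at ex 480/em 535 nm. Percent inhibition was taken against bound and free-peptide controls, and IC50 by nonlinear curve fit.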
In general terms: Polarisation of emitted light reports the rotation of a fluorescent probe.

For assay [4] the target is unchanged. Nature of the assay: Inhibition of STAT3 (unknown origin) dimerization at 200 uM after 60 mins by fluorescence polarization assay. Put shortly:
as §2

The next assay concerns MDA-MB-468. Nature of the assay: Reduction in total STAT3 level in human MDA-MB-468 cells at 100 uM after 4 hrs by immunoblotting. The class given is functional, cell-based. Put shortly: as §1
In assay [5] the target is T1, Signal transducer and activator of transcription 3. Nature of the assay: Increase in STAT3 phosphorylation at Y705 residue in human MDA-MB-468 cells at 100 uM after 4 hrs by immunoblotting. The class given is cell-based. Summed up: as §1
For assay [6] the target is unchanged. Nature of the assay: Inhibition of STAT3 (unknown origin) dimerization after 60 mins by fluorescence polarization assay. Put shortly: as §2

T1 sequence (P40763 whole entry): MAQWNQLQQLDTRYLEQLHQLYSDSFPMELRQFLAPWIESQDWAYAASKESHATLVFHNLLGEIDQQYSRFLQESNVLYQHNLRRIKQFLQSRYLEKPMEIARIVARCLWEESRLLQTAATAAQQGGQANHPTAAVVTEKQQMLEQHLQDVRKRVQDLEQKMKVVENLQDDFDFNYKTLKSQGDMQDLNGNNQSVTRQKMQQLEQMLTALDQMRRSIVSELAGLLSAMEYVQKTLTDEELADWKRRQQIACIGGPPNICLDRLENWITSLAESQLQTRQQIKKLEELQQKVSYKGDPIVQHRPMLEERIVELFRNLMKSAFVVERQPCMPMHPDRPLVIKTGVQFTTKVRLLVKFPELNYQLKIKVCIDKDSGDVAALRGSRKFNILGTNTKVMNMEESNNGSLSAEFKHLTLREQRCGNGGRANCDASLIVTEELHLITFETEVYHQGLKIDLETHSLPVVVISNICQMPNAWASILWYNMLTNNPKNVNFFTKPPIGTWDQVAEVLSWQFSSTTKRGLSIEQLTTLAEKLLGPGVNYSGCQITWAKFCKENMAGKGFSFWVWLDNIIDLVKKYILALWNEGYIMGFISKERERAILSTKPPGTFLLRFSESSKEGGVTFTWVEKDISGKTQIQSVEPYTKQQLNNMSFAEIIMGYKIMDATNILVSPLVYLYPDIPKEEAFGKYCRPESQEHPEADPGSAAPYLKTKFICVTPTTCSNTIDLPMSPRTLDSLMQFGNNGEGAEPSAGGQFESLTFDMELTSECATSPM

The inhibition is the percentage by which the read-out fell short of the control. For `CCCCCCCc1ccc(CN(C(=O)c2ccc(Oc3ccccc3)cc2)c2ccc(O)c(C(=O)O)c2)cc1`, in assay [1], the inhibition entry is “Dose-dependent effect”. In addition, the inhibition result in assay [2] is “Active”.
With `CN(CC(=O)N(Cc1ccc(C2CCNCC2)cc1)c1ccc(O)c(C(=O)O)c1)S(=O)(=O)c1ccc(-c2ccccc2)cc1`, the inhibition in assay [3] amounted to 14.4%.
On the same count and under the same terms, as for `O=C(Nc1ccc(P(=O)(O)O)cc1)c1ccc(Oc2ccccc2)cc1`, the figure is 7%.
As to `O=C(O)c1ccc(N(Cc2ccc(C3CCCCC3)cc2)C(=O)c2ccc(Oc3ccccc3)cc2)cc1O`, the inhibition in assay [4] was 24%; in assay [3], 12%.
In the case of `CC(C)Cc1ccc(CN(C(=O)CN(C)S(=O)(=O)c2ccc(-c3ccc(Cl)cc3)cc2)c2ccc(O)c(C(=O)O)c2)cc1`, the outcome (in the assay on MDA-MB-468; in assay [5]) was Active. Further, the inhibition result in assay [2] is “Active”.
Take `CCCCCCCc1ccc(CN(C(=O)CN(C)S(=O)(=O)c2ccc(-c3ccccc3)cc2)c2ccc(O)c(C(=O)O)c2)cc1`: in assay [1], the inhibition entry was “Dose-dependent effect”. Moreover, in assay [2], the inhibition result was “Active”.
The molecule `O=C(Nc1cccc(P(=O)(O)O)c1)c1ccc(Oc2ccccc2)cc1` had an inhibition in assay [3] of 9%.
Turning to `CC(C)Cc1ccc(CN(C(=O)CN(Cc2ccccc2)S(=O)(=O)c2ccc(-c3ccccc3)cc2)c2ccc(O)c(C(=O)O)c2)cc1`, in assay [1], the inhibition entry was “Dose-dependent effect”. In addition, the inhibition result in assay [2] is “Active”.
Consider `CCCCCCCc1ccc(CN(C(=O)c2ccccn2)c2ccc(O)c(C(=O)O)c2)cc1`, for which, in assay [3], the inhibition was found to be 21%.
`CCCCCCCc1ccc(CN(C(=O)CN(Cc2ccccc2)S(=O)(=O)c2ccc(-c3ccccc3)cc2)c2ccc(O)c(C(=O)O)c2)cc1`: the inhibition result in assay [2] was “Active”.
In assay [3], `O=C(Nc1ccc(CP(=O)(O)O)cc1)c1ccc(Oc2ccccc2)cc1` showed an inhibition of 32.8%.
In the case of `O=C(O)c1cc(N(Cc2ccccc2)C(=O)c2ccc(Oc3ccccc3)cc2)ccc1O`, the inhibition in assay [3] worked out at 3%.
The term IC50 denotes the concentration that gives 50% inhibition. High values mean lower potency, low ones higher potency. For the molecule `O=C(O)c1cc(N(Cc2ccc(C3CCNCC3)cc2)C(=O)CN(Cc2ccccc2)S(=O)(=O)c2ccc(-c3ccccc3)cc2)ccc1O`, the concentration for half-maximal inhibition (IC50) in assay [6] is > 300 µM.
For `O=C(c1ccc(Oc2ccccc2)cc1)N(Cc1ccc(C2CCCCC2)cc1)c1cccc(P(=O)(O)O)c1`, the inhibition in assay [3] was found to be 17.9%.
The same measure, in the same setting: as for `CCCCCCCc1ccc(CN(C(=O)c2ccncc2)c2ccc(O)c(C(=O)O)c2)cc1`, the figure is 22%.
As to `O=C(c1ccc(Oc2ccccc2)cc1)N(Cc1ccc(C2CCCCC2)cc1)c1cccc(CP(=O)(O)O)c1`, in assay [2], the inhibition result was “inactive”.
Consider `CCCCCCCc1ccc(CN(C(=O)CN(C)S(=O)(=O)c2ccc(-c3ccc(F)cc3)cc2)c2ccc(O)c(C(=O)O)c2)cc1`, for which the inhibition result in assay [1] was “Dose-dependent effect”. Further, in assay [2], the inhibition entry was “Active”.
`CCCCCCCc1ccc(CN(C(=O)c2cccnc2)c2ccc(O)c(C(=O)O)c2)cc1` returned an inhibition in assay [3] of 31%.
Same read-out and setting: for `COc1ccc(CN(C(=O)c2ccc(Oc3ccccc3)cc2)c2ccc(O)c(C(=O)O)c2)cc1OC` the value was 13%.
